# Measured values published in PMC9306447 (Clinical Cancer Research, 2022).
# Where “and” joins values, the source holds several entries; their conditions need not be identical. Identical values can stand only once. Like-named read-outs stand apart in the source and are kept apart here.
# Key:
# [1] = Steady-state plasma PK of total and unbound ceritinib; format: in vivo, human; details: for Css,max / Tss,max: plasma
# [2] = Ceritinib concentrations in brain tumor and CSF and extent of CNS penetration; format: in vivo, human; details: for Total drug tumor conc. EN / Unbound drug tumor conc. EN: enhancing tumor; for Total drug tumor conc. NE / Unbound drug tumor conc. NE: nonenhancing tumor
# human plasma proteins = test: Fraction unbound in plasma by equilibrium dialysis; format: in vitro ADME; details: patient plasma; median and range
# In short: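 Patient plasma came from subjects dosed orally with the test compound for 10 days (750 mg/day fasted or 450 mg/day fed). Blood was sampled on day 9 and intraoperatively, centrifuged at 4°C, 1,500 g for 10 min, and the plasma stored at −80°C. Fraction unbound was measured by equilibrium dialysis; unbound concentration is total concentration (LC-MS/MS) times fraction unbound.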
# [3] = Fraction unbound in brain tumor tissue by equilibrium dialysis; format: in vitro ADME, human; details: for Fraction unbound EN: enhancing tumor tissue; for Fraction unbound NE: nonenhancing tumor tissue
# In short: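 Patients with brain metastasis or recurrent glioblastoma took the test compound orally for 10 days: 750 mg/day fasted or 450 mg/day with food. Tumor was resected 2 to 4, 6 to 8 or 23 to 25 h after the 10th dose. Regions were gadolinium-enhancing or, for glioblastoma, also nonenhancing, defined by preoperative MRI and intraoperative neuronavigation. Fraction unbound was measured by equilibrium dialysis, with total drug by LC-MS/MS.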
# [4] = Clinical safety, adverse events graded by CTCAE; format: in vivo, human; details: 10 patients
# IGF1R = details: read-out: biochemical IC50; cited from earlier work
# FAK = details: read-out: biochemical IC50; cited from earlier work
# [5] = tested on: ALK(+) NSCLC brain metastases; details: ASCEND-1, cited from earlier work
# [6] = daily dose; cited from earlier work
# [7] = tested on: ALK(+) NSCLC with brain metastases; details: across all four arms of ASCEND-7; cited from earlier work
# [8] = total ceritinib, arithmetic mean of 10 patients (750 or 450 mg/day)
# [9] = total ceritinib, geometric mean of 10 patients (750 or 450 mg/day)
# [10] = unbound ceritinib, arithmetic mean of 10 patients (750 or 450 mg/day)
# [11] = unbound ceritinib, geometric mean of 10 patients (750 or 450 mg/day)
# [12] = mean of patients, all time points
# [13] = median of patients, all time points
# [14] = individual patients 7, 9, 13, 6–8 h after 10th dose, 450 mg/day
# [15] = individual patients 8, 14, 23–25 h after 10th dose, 450 mg/day
# [16] = individual patients 5, 11, 2–4 h after 10th dose, 450 mg/day
# [17] = individual patients 7, 9, 13 (resection 6–8 h)
# [18] = individual patients 8, 14 (resection 23–25 h)
# [19] = median (range given) of patients
compound,measurement,setting,value
"Cc1cc(Nc2ncc(Cl)c(Nc3ccccc3S(=O)(=O)C(C)C)n2)c(OC(C)C)cc1C1CCNCC1 [ceritinib, 5-chloro-N2-(2-isopropoxy-5-methyl-4-(piperidin-4-yl)phenyl)-N4-(2-(isopropylsufonyl)phenyl)pyrimidine-2,4-diamine]","Css,max",[1]; [8],1279 nM
same,"Tss,max",[1]; [8],6.1 h
same,"Css,max",[1]; [9],1230 nM
same,"Tss,max",[1]; [9],5.9 h
same,CL/F,[1]; [8],42.5 L/h
same,fluctuation between steady-state peak and trough plasma concentrations,"[1]; total ceritinib, geometric mean",1.4 fold
same,CL/F,"[1]; total ceritinib, individual patients 1-3 (brain metastases), 750 mg/day fasted",29.8 L/h and 66.9 L/h and 54.6 L/h
same,CL/F,"[1]; total ceritinib, individual patients 5-14 (glioblastoma), 450 mg/day with food",35.9 L/h and 39.8 L/h and 34.1 L/h and 34.7 L/h and 40.8 L/h and 37.8 L/h and 50.1 L/h
same,"Css,max",[1]; [10],19 nM
same,"Tss,max",[1]; [10],9.3 h
same,"Css,max",[1]; [11],15 nM
same,"Tss,max",[1]; [11],7.0 h
same,CSF concentration,"[2]; individual patient 14, 23–25 h after 10th dose, 450 mg/day",0.015 µM
same,CSF concentration,"[2]; individual patients 7, 13, 6–8 h after 10th dose, 450 mg/day",0.003 µM and 0.015 µM
same,CSF concentration,[2]; [12],0.022 µM
same,CSF concentration,[2]; [13],0.012 µM
same,Total drug tumor conc. EN,[2]; [14],17.770 nmol/mg and 28.484 nmol/mg and 58.893 nmol/mg
same,Unbound drug tumor conc. EN,[2]; [14],0.001 nmol/mg and 0.043 nmol/mg and 0.018 nmol/mg
same,Total drug tumor conc. EN,[2]; [15],18.340 nmol/mg and 43.715 nmol/mg
same,Unbound drug tumor conc. EN,[2]; [15],0.055 nmol/mg and 0.063 nmol/mg
same,Total drug tumor conc. EN,[2]; [12],46.954 nmol/mg
same,Unbound drug tumor conc. EN,[2]; [12],0.117 nmol/mg
same,Total drug tumor conc. EN,[2]; [13],36.100 nmol/mg
same,Unbound drug tumor conc. EN,[2]; [13],0.048 nmol/mg
same,unbound concentration in enhancing tumor,[2]; median,48 nM
same,unbound concentration in nonenhancing tumor,[2]; median,6 nM
same,Total drug tumor conc. NE,[2]; [16],36.351 nmol/mg and 1.259 nmol/mg
same,Unbound drug tumor conc. NE,[2]; [16],0.017 nmol/mg and BLQ
same,Total drug tumor conc. NE,[2]; [12],9.674 nmol/mg
same,Unbound drug tumor conc. NE,[2]; [12],0.008 nmol/mg
same,Total drug tumor conc. NE,[2]; [13],2.771 nmol/mg
same,Unbound drug tumor conc. NE,[2]; [13],0.006 nmol/mg
same,fraction unbound in human plasma,human plasma proteins,1.4% and 0.6%–2.6%
same,Fraction unbound EN,"[3]; individual patients 1, 2, 3, 5, 11 (resection 2–4 h)",1.618% and 0.039% and 0.047% and 0.056%
same,Fraction unbound EN,[3]; [17],0.006% and 0.153% and 0.030%
same,Fraction unbound EN,[3]; [18],0.298% and 0.144%
same,Fraction unbound EN,[3]; [19],0.006%–1.6% and 0.051%
same,Fraction unbound NE,"[3]; individual patients 5, 11 (resection 2–4 h)",0.045% and 0.006%
same,Fraction unbound NE,[3]; [17],0.006% and 0.163% and 0.030%
same,Fraction unbound NE,[3]; [18],0.090% and 0.213%
same,Fraction unbound NE,[3]; [19],0.045% and 0.006%–0.21%
same,fraction unbound in the tumor relative to the median value,"[3]; patient 1, breast cancer brain metastasis",approximately 30 fold
same,tolerability of presurgical ceritinib,[4]; 10-day presurgical course,well tolerated
same,severity of toxicities at least possibly related to ceritinib,[4]; CTCAE 4.0,minor (CTCAE 4.0 grades 1 and 2)
same,IC50,IGF1R,8 nM
same,IC50,FAK,30 nM
same,intracranial disease control rate,[5]; ALKi-naïve patients (15/19),78.9%
same,intracranial disease control rate,[5]; ALKi-pretreated patients (49/75),65.3%
same,maximally tolerated dose (MTD),[6],750 mg
same,"disease control rate (DCR), intracranial",[7],High disease control rate
